Test results as given in ChEMBL document CHEMBL1155834, “Antimicrobial diterpenes from Trigonostemon chinensis” (2008).
In brackets after ≈: the same amount, converted by molar mass.

Experiments:
Assay type in all cases: functional
[1] = system: Staphylococcus epidermidis; assay: Antibacterial activity against Staphylococcus epidermidis ATCC 12228 after 18 hrs; conditions: ATCC 12228, 18 h
Procedure, shortened: (§1)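 Broth dilution in Mueller Hinton broth, compounds dissolved in DMSO. Cells incubated aerobically with compound at 37 °C for 18 h, with DMSO-only blank cultures. MIC is the lowest concentration giving complete inhibition of visible growth.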

Staphylococcus aureus = assay: Antibacterial activity against Staphylococcus aureus ATCC 25923 after 18 hrs; conditions: ATCC 25923, 18 h; procedure, shortened: as §1
Helicobacter pylori [2] = assay: Antibacterial activity against Helicobacter pylori SS1 after 96 hrs; conditions: SS1, 96 h
Procedure, shortened: (§2)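 Agar plates inoculated with H. pylori cells suspended in saline at 10^8 cfu/mL, incubated 37 °C for 96 h microaerobically (5% O2, 10% CO2, 85% N2) alongside blank and positive controls. Triplicate tests.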

Micrococcus luteus = assay: Antibacterial activity against Micrococcus luteus ATCC 9341 after 18 hrs; conditions: ATCC 9341, 18 h; procedure, shortened: as §1
Bacillus subtilis = assay: Antibacterial activity against Bacillus subtilis CMCC 63501 after 18 hrs; procedure, shortened: as §1
Escherichia coli = assay: Antibacterial activity against Escherichia coli after 18 hrs; procedure, shortened: as §1
Pseudomonas aeruginosa = assay: Antibacterial activity against Pseudomonas aeruginosa after 18 hrs; procedure, shortened: as §1
Candida albicans = assay: Antifungal activity against Candida albicans after 48 hrs
Procedure, shortened: (§3)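 Fungi grown in Sabouraud dextrose broth with compound at 37 °C for 48 h. MIC is the lowest concentration completely inhibiting visible growth.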

Helicobacter pylori [3] = assay: Antibacterial activity against metronidazole-resistant Helicobacter pylori ATCC 43504 after 96 hrs; conditions: ATCC 43504, 96 h; procedure, shortened: as §2
Shigella flexneri = assay: Antibacterial activity against Shigella flexneri after 18 hrs; procedure, shortened: as §1
Nannizzia gypsea = assay: Antifungal activity against Microsporum gypseum after 48 hrs; procedure, shortened: as §3

SMILES | MIC [1] [µg/mL] | MIC (Staphylococcus aureus) [µg/mL] | MIC (Helicobacter pylori [2]) [µg/mL] | MIC (Micrococcus luteus) [µg/mL] | MIC (Bacillus subtilis) [µg/mL] | MIC (Escherichia coli) [µg/mL] | MIC (Pseudomonas aeruginosa) [µg/mL] | MIC (Candida albicans) [µg/mL] | MIC (Helicobacter pylori [3]) [µg/mL] | MIC (Shigella flexneri) [µg/mL] | MIC (Nannizzia gypsea) [µg/mL]
C=Cc1c(C)c(O)cc2c1CC[C@H](C(=C)C)[C@@]2(C)CCC(=O)OC | 6.25 (≈ 19 µM) | 12.5 (≈ 38.1 µM) | 25 (≈ 76.1 µM) | 6.25 (≈ 19 µM) | 3.12 (≈ 9.5 µM) | > 50 | > 50 | > 50 | 50 (≈ 152 µM) | > 50 | 50 (≈ 152 µM)
C=Cc1c(C)c(O)cc2c1CC[C@H](C(=C)C)[C@@]2(C)CCC(=O)O | > 50 | > 50 | 25 (≈ 79.5 µM) | > 50 | > 50 | > 50 | > 50 | > 50 | > 50 | > 50 | > 50
C=CCc1ccc(O)c(-c2cc(CC=C)ccc2O)c1 [MAGNOLOL] | 6.25 (≈ 23.5 µM) | 12.5 (≈ 46.9 µM) |  | 6.25 (≈ 23.5 µM) | 12.5 (≈ 46.9 µM) | > 50 | > 50 |  |  | > 50 | 
Cc1ncc([N+](=O)[O-])n1CCO [METRONIDAZOLE] |  |  | 0.5 (≈ 2.92 µM) |  |  |  |  |  | 128 (≈ 748 µM) |  | 
COC(=O)C1=CC[C@@]23CC[C@@H]([C@@](C)(/C=C/C=C(\C)C(=O)O)OC2=O)[C@@]3(OC(C)=O)CC1 [PSEUDOLARIC ACID B] |  |  |  |  |  |  |  | 6.25 (≈ 14.5 µM) |  |  | 12.5 (≈ 28.9 µM)
C=CC1=C(C)C(=O)C=C2[C@@]1(O)CC[C@H](C(=C)C)[C@@]2(C)CCC(=O)OC [TRIGONOCHINENE A] | > 50 | > 50 | 25 (≈ 72.6 µM) | > 50 | > 50 | > 50 | > 50 | > 50 | 50 (≈ 145 µM) | > 50 | > 50
C=CC1=C(C)C(=O)C=C2[C@]1(O)CC[C@H](C(=C)C)[C@@]2(C)CCC(=O)OC [TRIGONOCHINENE B] | > 50 | > 50 | 12.5 (≈ 36.3 µM) | > 50 | > 50 | > 50 | > 50 | > 50 | 25 (≈ 72.6 µM) | > 50 | > 50
C=CC1=C(C)C(=O)C=C2[C@]1(OO)CC[C@H](C(=C)C)[C@@]2(C)CCC(=O)OC [TRIGONOCHINENE C] | 25 (≈ 69.4 µM) | 50 (≈ 139 µM) | 50 (≈ 139 µM) | 12.5 (≈ 34.7 µM) | 12.5 (≈ 34.7 µM) | > 50 | > 50 | > 50 | 50 (≈ 139 µM) | > 50 | > 50
C=CC1=C(C)C(=O)C=C2[C@]13O[C@H]3C[C@H](C(=C)C)[C@@]2(C)CCC(=O)OC [TRIGONOCHINENE D] | > 50 | > 50 | 25 (≈ 73 µM) | > 50 | > 50 | > 50 | > 50 | > 50 | 50 (≈ 146 µM) | > 50 | > 50
COc1cc2c(cc(OC)c3cc(C)c(O)cc32)c(C)c1O [TRIGONOCHINENE E] | 6.25 (≈ 20.9 µM) | 6.25 (≈ 20.9 µM) | 25 (≈ 83.8 µM) | 12.5 (≈ 41.9 µM) | > 50 | > 50 | > 50 | 12.5 (≈ 41.9 µM) | > 50 | > 50 | 6.25 (≈ 20.9 µM)
